{
  "source": "ChEMBL document CHEMBL3393023",
  "about": "“Benzimidazole-containing HCV NS5A inhibitors: effect of 4-substituted pyrrolidines in balancing genotype 1a and 1b potency” (Bioorg Med Chem Lett, 2015)",
  "key": {"Hepatitis C virus [1]": {"system": "Hepatitis C virus", "test": "Selectivity index, ratio of EC50 for HCV genotype 1b expressing NS5A Y93H mutant to EC50 for HCV genotype 1b expressing wild type NS5A", "assay_type": "functional, Hepacivirus hominis", "how_it_was_run": "(§1)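 Recombinant HCV replicon cell lines carrying the single NS5A substitution were tested, with the matching wild-type replicon as reference. The value is the fold shift of activity against the mutant relative to wild-type activity.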"}, "[2]": {"test": "Cmax in rat at 3 mg/kg, po", "assay_type": "ADME, organism-based", "set-up": "dose 3 mg/kg, route oral", "conditions": "in vivo", "how_it_was_run": "(§2)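 Rats were dosed orally at 3 mg/kg as a solution in 30% aqueous PEG-400.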"}, "[3]": {"test": "Protein binding in rat plasma", "assay_type": "ADME, cell-free", "conditions": "read-out: PPB (converted)"}, "MDR1 (human)": {"system": "MDR1 (human)", "test": "Efflux ratio of permeability in MDCK cells over-expressing human Mdr1", "assay_type": "ADME, cell-based, Canis lupus familiaris", "conditions": "dog"}, "[4]": {"test": "Oral bioavailability in rat at 3 mg/kg", "assay_type": "ADME, organism-based", "conditions": "in vivo", "how_it_was_run": "as §2"}, "[5]": {"test": "Clearance in iv dosed rat", "assay_type": "ADME, organism-based", "conditions": "in vivo"}, "[6]": {"test": "Half life in rat at 3 mg/kg, po", "assay_type": "ADME, organism-based", "set-up": "dose 3 mg/kg, route oral", "conditions": "in vivo", "how_it_was_run": "as §2"}, "[7]": {"test": "Permeability from apical to basolateral layer in human Caco2 cells", "assay_type": "ADME, cell-based", "conditions": "Caco-2, read-out: permeability"}, "[8]": {"biological_target": "T1, Voltage-gated inwardly rectifying potassium channel KCNH2 (Homo sapiens, UniProt Q12809)", "T1 sequence (Q12809 whole entry)": "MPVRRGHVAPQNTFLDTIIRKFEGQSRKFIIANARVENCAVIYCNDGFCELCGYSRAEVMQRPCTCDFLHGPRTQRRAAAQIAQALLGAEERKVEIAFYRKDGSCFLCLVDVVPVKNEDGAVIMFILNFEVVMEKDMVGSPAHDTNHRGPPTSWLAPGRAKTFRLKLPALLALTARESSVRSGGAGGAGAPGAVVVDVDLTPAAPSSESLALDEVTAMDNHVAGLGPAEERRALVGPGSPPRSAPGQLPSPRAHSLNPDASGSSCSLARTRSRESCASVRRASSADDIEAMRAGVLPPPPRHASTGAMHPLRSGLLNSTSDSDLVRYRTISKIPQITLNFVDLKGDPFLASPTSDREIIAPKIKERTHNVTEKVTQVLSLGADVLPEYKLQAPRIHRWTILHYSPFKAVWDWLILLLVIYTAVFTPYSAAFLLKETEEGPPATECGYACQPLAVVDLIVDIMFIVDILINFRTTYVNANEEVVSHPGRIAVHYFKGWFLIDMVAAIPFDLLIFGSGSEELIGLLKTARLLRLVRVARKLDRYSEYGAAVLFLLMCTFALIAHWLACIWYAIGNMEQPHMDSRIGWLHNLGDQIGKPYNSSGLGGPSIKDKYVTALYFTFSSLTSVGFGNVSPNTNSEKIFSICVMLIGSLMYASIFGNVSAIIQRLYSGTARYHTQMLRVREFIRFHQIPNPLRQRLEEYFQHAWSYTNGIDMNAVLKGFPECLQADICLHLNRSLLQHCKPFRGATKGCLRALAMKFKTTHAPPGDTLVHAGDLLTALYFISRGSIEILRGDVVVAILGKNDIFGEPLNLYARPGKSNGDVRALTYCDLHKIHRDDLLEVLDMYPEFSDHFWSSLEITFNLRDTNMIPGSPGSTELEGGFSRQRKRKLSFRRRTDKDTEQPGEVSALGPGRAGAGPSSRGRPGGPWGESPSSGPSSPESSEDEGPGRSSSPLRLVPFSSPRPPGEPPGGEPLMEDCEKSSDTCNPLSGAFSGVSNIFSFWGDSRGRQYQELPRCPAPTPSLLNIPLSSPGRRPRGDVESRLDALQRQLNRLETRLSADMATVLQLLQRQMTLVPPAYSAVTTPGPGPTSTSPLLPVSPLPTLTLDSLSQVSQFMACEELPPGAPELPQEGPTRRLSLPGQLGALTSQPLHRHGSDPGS", "test": "Inhibition of human ERG channel by QPatch technique"}, "[9]": {"test": "Volume of distribution at steady state in iv dosed rat", "assay_type": "ADME, organism-based", "conditions": "in vivo, read-out: Vdss"}, "[10]": {"test": "Cytotoxicity against human Huh7ET cells by [3H]-thymidine incorporation assay", "assay_type": "cell-based", "conditions": "Huh7ET cells (Huh-7)", "how_it_was_run": "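Huh-7 ET cells were exposed to 12 test-compound concentrations, each in duplicate. Viability was read by [3H]-thymidine incorporation and CC50 was derived from the curve. A run was accepted only when the positive-control CC50 fell within 40% of its mean value.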"}, "Cytochrome P450 2C9": {"biological_target": "Cytochrome P450 2C9 (Homo sapiens, UniProt P11712)", "sequence (P11712 whole entry)": "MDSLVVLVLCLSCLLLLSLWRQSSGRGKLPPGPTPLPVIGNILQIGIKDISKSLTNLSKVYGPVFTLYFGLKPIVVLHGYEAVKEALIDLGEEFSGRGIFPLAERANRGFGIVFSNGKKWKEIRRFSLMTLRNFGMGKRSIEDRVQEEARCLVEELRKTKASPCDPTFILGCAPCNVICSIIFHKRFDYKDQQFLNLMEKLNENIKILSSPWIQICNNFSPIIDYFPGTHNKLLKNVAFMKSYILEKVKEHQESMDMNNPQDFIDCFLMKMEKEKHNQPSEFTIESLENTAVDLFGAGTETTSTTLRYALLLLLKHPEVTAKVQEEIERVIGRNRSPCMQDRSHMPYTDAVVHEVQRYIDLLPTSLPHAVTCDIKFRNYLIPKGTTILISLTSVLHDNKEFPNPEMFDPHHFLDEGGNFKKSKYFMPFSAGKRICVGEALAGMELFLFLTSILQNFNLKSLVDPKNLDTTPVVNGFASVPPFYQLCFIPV", "test": "Inhibition of CYP2C9 (unknown origin)", "assay_type": "ADME"}, "[11]": {"test": "Half life in iv dosed rat", "assay_type": "ADME, organism-based", "conditions": "in vivo"}, "[12]": {"test": "Metabolic stability in human hepatocytes assessed as compound remaining at 5 uM after 60 mins", "assay_type": "ADME, cell-based, Hepatocyte", "conditions": "read-out: Stability"}, "Cytochrome P450 2C19": {"biological_target": "Cytochrome P450 2C19 (Homo sapiens, UniProt P33261)", "sequence (P33261 whole entry)": "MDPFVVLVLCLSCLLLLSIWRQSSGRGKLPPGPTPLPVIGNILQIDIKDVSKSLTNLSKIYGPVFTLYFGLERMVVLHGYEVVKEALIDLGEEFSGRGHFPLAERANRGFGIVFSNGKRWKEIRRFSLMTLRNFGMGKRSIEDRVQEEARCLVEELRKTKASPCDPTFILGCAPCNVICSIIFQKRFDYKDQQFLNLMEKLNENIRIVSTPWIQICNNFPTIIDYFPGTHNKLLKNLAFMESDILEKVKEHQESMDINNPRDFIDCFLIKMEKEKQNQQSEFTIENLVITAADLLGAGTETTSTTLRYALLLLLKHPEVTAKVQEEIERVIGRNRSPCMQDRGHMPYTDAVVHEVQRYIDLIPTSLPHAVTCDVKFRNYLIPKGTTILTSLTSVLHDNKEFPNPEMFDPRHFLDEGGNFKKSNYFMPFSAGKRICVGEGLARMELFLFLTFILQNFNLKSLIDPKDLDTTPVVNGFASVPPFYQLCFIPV", "test": "Inhibition of CYP2C19 (unknown origin)", "assay_type": "ADME"}, "Hepatitis C virus [13]": {"system": "Hepatitis C virus", "test": "Selectivity index, ratio of EC50 for HCV genotype 1a expressing NS5A Q30R mutant to EC50 for HCV genotype 1a expressing wild type NS5A", "assay_type": "functional, Hepacivirus hominis, subtype 1a", "how_it_was_run": "as §1"}, "[14]": {"test": "Metabolic stability in rat hepatocytes assessed as compound remaining at 5 uM after 60 mins", "assay_type": "ADME, cell-based, Hepatocyte", "conditions": "read-out: Stability"}, "Hepatitis C virus [15]": {"system": "Hepatitis C virus", "test": "Selectivity index, ratio of EC50 for HCV genotype 1a expressing NS5A M28T mutant to EC50 for HCV genotype 1a expressing wild type NS5A", "assay_type": "functional, Hepacivirus hominis, subtype 1a", "how_it_was_run": "as §1"}, "[16]": {"test": "AUC (0 to 8 hrs) in rat at 3 mg/kg, po", "assay_type": "ADME, organism-based", "set-up": "time < 8 hr, dose 3 mg/kg, route oral", "conditions": "plasma", "how_it_was_run": "as §2"}, "Cytochrome P450 3A4": {"biological_target": "Cytochrome P450 3A4 (Homo sapiens, UniProt P08684)", "sequence (P08684 whole entry)": "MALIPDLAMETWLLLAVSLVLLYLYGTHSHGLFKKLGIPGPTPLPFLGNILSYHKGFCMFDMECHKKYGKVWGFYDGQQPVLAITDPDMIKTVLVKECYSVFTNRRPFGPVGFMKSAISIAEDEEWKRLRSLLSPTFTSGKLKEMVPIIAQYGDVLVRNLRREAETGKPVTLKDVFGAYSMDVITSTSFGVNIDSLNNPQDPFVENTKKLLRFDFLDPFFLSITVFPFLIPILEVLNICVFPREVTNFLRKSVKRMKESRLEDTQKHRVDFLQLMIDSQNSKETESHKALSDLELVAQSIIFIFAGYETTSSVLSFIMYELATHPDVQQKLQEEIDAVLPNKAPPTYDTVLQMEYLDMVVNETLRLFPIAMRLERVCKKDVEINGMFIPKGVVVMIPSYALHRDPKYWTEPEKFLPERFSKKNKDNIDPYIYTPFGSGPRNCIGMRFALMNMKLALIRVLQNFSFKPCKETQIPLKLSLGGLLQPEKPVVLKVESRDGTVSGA", "test": "Inhibition of CYP3A4 (unknown origin)", "assay_type": "ADME"}, "Hepatitis C virus [17]": {"system": "Hepatitis C virus", "test": "Antiviral activity against Hepatitis C virus genotype 1a infected in W11.8 cells assessed as decrease in NS5A expression in replicon cell after 4 days by luminescence based ELISA", "assay_type": "functional, Hepacivirus hominis", "conditions": "subtype 1a, W11.8, 96 h"}, "Cytochrome P450 1A2": {"biological_target": "T2, Cytochrome P450 1A2 (Homo sapiens, UniProt P05177)", "T2 sequence (P05177 whole entry)": "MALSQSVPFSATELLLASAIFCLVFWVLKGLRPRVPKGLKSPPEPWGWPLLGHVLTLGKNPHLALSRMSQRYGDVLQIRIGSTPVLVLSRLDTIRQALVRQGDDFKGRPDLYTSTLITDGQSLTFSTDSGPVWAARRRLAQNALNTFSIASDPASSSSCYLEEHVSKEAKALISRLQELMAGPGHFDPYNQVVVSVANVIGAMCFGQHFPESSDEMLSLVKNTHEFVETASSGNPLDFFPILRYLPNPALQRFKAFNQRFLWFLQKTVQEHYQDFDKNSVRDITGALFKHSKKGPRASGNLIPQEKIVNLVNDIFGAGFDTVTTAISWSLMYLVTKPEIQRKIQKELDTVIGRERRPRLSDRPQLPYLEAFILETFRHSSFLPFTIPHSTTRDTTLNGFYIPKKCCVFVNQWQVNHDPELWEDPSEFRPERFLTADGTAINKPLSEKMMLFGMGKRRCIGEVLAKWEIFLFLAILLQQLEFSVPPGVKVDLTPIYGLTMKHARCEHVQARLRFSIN", "test": "Inhibition of CYP1A2 (unknown origin)", "assay_type": "ADME"}, "Cytochrome P450 2D6": {"biological_target": "Cytochrome P450 2D6 (Homo sapiens, UniProt P10635)", "sequence (P10635 whole entry)": "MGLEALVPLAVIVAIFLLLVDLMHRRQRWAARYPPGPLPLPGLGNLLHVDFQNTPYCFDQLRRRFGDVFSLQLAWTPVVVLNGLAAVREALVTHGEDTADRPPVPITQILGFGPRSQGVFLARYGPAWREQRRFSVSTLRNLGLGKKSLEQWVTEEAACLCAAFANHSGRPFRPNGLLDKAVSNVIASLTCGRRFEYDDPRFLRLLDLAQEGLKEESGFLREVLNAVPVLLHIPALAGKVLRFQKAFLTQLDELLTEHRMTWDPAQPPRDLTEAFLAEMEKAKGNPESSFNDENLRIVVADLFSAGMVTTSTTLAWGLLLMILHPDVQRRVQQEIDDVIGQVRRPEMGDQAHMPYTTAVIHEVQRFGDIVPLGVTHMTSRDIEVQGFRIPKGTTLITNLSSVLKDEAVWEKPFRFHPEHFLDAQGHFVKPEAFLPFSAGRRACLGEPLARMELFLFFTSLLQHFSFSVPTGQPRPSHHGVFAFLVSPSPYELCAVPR", "test": "Inhibition of CYP2D6 (unknown origin)", "assay_type": "ADME"}, "[18]": {"biological_target": "T1, Voltage-gated inwardly rectifying potassium channel KCNH2", "test": "Inhibition of human ERG channel by planar technique"}, "[19]": {"test": "Protein binding in human plasma", "assay_type": "ADME, cell-free", "conditions": "read-out: PPB (converted)"}, "Hepatitis C virus [20]": {"system": "Hepatitis C virus", "test": "Selectivity index, ratio of EC50 for HCV genotype 1a expressing NS5A Y93H mutant to EC50 for HCV genotype 1a expressing wild type NS5A", "assay_type": "functional, Hepacivirus hominis, subtype 1a", "how_it_was_run": "as §1"}, "Hepatitis C virus [21]": {"system": "Hepatitis C virus", "test": "Antiviral activity against Hepatitis C virus genotype 1b infected in human Huh-5.2 cells assessed as decrease in HCV replicon RNA replication after 4 days by luciferase assay", "assay_type": "functional, cell-based, Hepacivirus hominis", "conditions": "Huh-5-2, 96 h"}},
  "data": [
    {"smiles": "COC(=O)N[C@H](C(=O)N1C[C@@H](C)C[C@H]1c1nc(-c2ccc(-c3ccc(-c4ccc5[nH]c([C@@H]6C[C@H](C)CN6C(=O)[C@@H](NC(=O)OC)C(C)C)nc5c4)cc3)cc2)c[nH]1)C(C)C", "values": [
      {"measurement": "Selectivity ratio", "setting": "Hepatitis C virus [1]", "result": 100},
      {"measurement": "Cmax", "setting": "[2]", "result": 0.03, "unit": "ng/mL"},
      {"measurement": "fraction unbound", "setting": "[3]", "result": 0.083},
      {"measurement": "efflux ratio", "setting": "MDR1 (human)", "result": 1.8},
      {"measurement": "bioavailability", "setting": "[4]", "result": 26, "unit": "%"},
      {"measurement": "clearance", "setting": "[5]", "result": 9, "unit": "mL/min/kg"},
      {"measurement": "half-life", "setting": "[6]", "result": 3.5, "unit": "h"},
      {"measurement": "Papp A→B", "setting": "[7]", "result": 4.1, "unit": "×10⁻⁶ cm/s"},
      {"measurement": "IC50", "setting": "[8]", "result": "> 30", "unit": "µM"},
      {"measurement": "Vd", "setting": "[9]", "result": 1.4, "unit": "L/kg"},
      {"measurement": "CC50", "setting": "[10]", "result": "> 20", "unit": "µM"},
      {"measurement": "IC50", "setting": "Cytochrome P450 2C9", "result": "> 30", "unit": "µM"},
      {"measurement": "half-life", "setting": "[11]", "result": 2, "unit": "h"},
      {"measurement": "remaining at 1 h, 5 µM", "setting": "[12]", "result": "> 90", "unit": "%"},
      {"measurement": "IC50", "setting": "Cytochrome P450 2C19", "result": "> 30", "unit": "µM"},
      {"measurement": "Selectivity ratio", "setting": "Hepatitis C virus [13]", "result": 42},
      {"measurement": "remaining at 1 h, 5 µM", "setting": "[14]", "result": "> 90", "unit": "%"},
      {"measurement": "Selectivity ratio", "setting": "Hepatitis C virus [15]", "result": 55},
      {"measurement": "AUC(0-t) at 8 h", "setting": "[16]", "result": 2080, "unit": "ng·h/mL"},
      {"measurement": "IC50", "setting": "Cytochrome P450 3A4", "result": "> 30", "unit": "µM"},
      {"measurement": "EC50", "setting": "Hepatitis C virus [17]", "result": 4, "unit": "pM"},
      {"measurement": "IC50", "setting": "Cytochrome P450 1A2", "result": "> 30", "unit": "µM"},
      {"measurement": "IC50", "setting": "Cytochrome P450 2D6", "result": "> 30", "unit": "µM"},
      {"measurement": "IC50", "setting": "[18]", "result": "> 30", "unit": "µM"},
      {"measurement": "fraction unbound", "setting": "[19]", "result": 0.014},
      {"measurement": "Selectivity ratio", "setting": "Hepatitis C virus [20]", "result": 8000},
      {"measurement": "EC50", "setting": "Hepatitis C virus [21]", "result": 5, "unit": "pM"}
    ]}
  ]
}
